# Several values for one entry are separate records, joined by “and”; a condition that tells them apart may be missing. Equal values may be shown once.
# Tested on: Fibroblast
# Experiment: Multiplex assay against human fibroblast
# Assay type: toxicity, cell-based
# How it was run: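 Live cells were stained at seeding with Hoechst33342, BioTracker Green Microtubule Cytoskeleton Dye, MitoTracker Red and Annexin V Alexa Fluor 680. Following compound addition, they were imaged on a CQ1 microscope at 37°C and 5% CO2 and gated by CellPathfinder machine learning into Hoechst high-intensity objects or normal cells, with normal cells split into healthy, pyknosed or fragmented nuclei and pyknosed cells into mitotic or apoptotic. Tubulin, mitochondrial-mass and membrane-permeability phenotypes are per cents of healthy-nucleus cells.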
# [1] = 12 h, 1 µM, compound concentration 1 uM
# [2] = 12 h, 10 µM, compound concentration 10 uM
# [3] = 24 h, 1 µM, compound concentration 1 uM
# [4] = 24 h, 10 µM, compound concentration 10 uM
# [5] = 48 h, 1 µM, compound concentration 1 uM
# [6] = 48 h, 10 µM, compound concentration 10 uM
structure (smiles),measurement,setting,value
NC1=NC(=O)/C(=C2\CCNC(=O)c3[nH]c4ccccc4c32)N1,Population Apoptotic (%),[1],5.88% and 11.11%
same,Population Healthy Nuclei (%),[1],60.61% and 85.31%
same,Population Hoechst High Intensity Objects (%),[1],0%
same,Population Membrane Permeable-Phenotype (%),[1],2% and 1.91%
same,Population Mitochondria Different-Phenotype (%),[1],8% and 7.66%
same,Population Mitotic Cells (%),[1],94.12% and 88.89%
same,Population Normal (%),[1],100%
same,Population Pyknosed Nuclei (%),[1],20.61% and 11.02%
same,Population Tubulin-Different-Phenotype (%),[1],10% and 11.48%
same,Total Cell Count,[1],165 and 245
same,Population Fragmented Nuclei (%),[2],8.29% and 5.11%
same,Population Healthy Nuclei (%),[2],63.9% and 72.73%
same,Population Hoechst High Intensity Objects (%),[2],0%
same,Population Membrane Permeable-Phenotype (%),[2],3.82% and 2.34%
same,Population Mitochondria Different-Phenotype (%),[2],7.63% and 9.38%
same,Population Mitotic Cells (%),[2],92.98% and 76.92%
same,Population Normal (%),[2],100%
same,Population Pyknosed Nuclei (%),[2],27.8% and 22.16%
same,Population Tubulin-Different-Phenotype (%),[2],9.92% and 14.06%
same,Total Cell Count,[2],205 and 176
same,Population Apoptotic (%),[3],10% and 14.71%
same,Population Fragmented Nuclei (%),[3],10% and 5.2%
same,Population Healthy Nuclei (%),[3],73.33% and 81.2%
same,Population Hoechst High Intensity Objects (%),[3],0%
same,Population Membrane Permeable-Phenotype (%),[3],6.06% and 1.48%
same,Population Mitochondria Different-Phenotype (%),[3],3.79% and 8.37%
same,Population Mitotic Cells (%),[3],90% and 85.29%
same,Population Normal (%),[3],100%
same,Population Pyknosed Nuclei (%),[3],16.67% and 13.6%
same,Population Tubulin-Different-Phenotype (%),[3],12.12% and 11.33%
same,Total Cell Count,[3],180 and 250
same,Population Apoptotic (%),[4],4.92% and 12.82%
same,Population Fragmented Nuclei (%),[4],6.84% and 5.46%
same,Population Healthy Nuclei (%),[4],67.09% and 73.22%
same,Population Hoechst High Intensity Objects (%),[4],0%
same,Population Membrane Permeable-Phenotype (%),[4],5.1% and 0%
same,Population Mitochondria Different-Phenotype (%),[4],3.82% and 5.97%
same,Population Mitotic Cells (%),[4],95.08% and 87.18%
same,Population Normal (%),[4],100%
same,Population Pyknosed Nuclei (%),[4],26.07% and 21.31%
same,Population Tubulin-Different-Phenotype (%),[4],12.1% and 15.67%
same,Total Cell Count,[4],234 and 183
same,Population Fragmented Nuclei (%),[5],13% and 5%
same,Population Healthy Nuclei (%),[5],83% and 91.25%
same,Population Hoechst High Intensity Objects (%),[5],0%
same,Population Membrane Permeable-Phenotype (%),[5],1.2% and 2.74%
same,Population Mitotic Cells (%),[5],87.5% and 55.56%
same,Population Normal (%),[5],100%
same,Population Pyknosed Nuclei (%),[5],4% and 3.75%
same,Population Tubulin-Different-Phenotype (%),[5],6.02% and 11.42%
same,Total Cell Count,[5],200 and 240
same,Population Apoptotic (%),[6],19.05% and 14.29%
same,Population Fragmented Nuclei (%),[6],4.95% and 6.88%
same,Population Healthy Nuclei (%),[6],87.63% and 85.71%
same,Population Hoechst High Intensity Objects (%),[6],0%
same,Population Membrane Permeable-Phenotype (%),[6],0.4% and 4.32%
same,Population Mitochondria Different-Phenotype (%),[6],11.69% and 2.47%
same,Population Mitotic Cells (%),[6],80.95% and 85.71%
same,Population Normal (%),[6],100%
same,Population Pyknosed Nuclei (%),[6],7.42% and 7.41%
same,Population Tubulin-Different-Phenotype (%),[6],6.45% and 14.2%
same,Total Cell Count,[6],283 and 189
COc1cc(OC2CCN(C(C)=O)CC2)ccc1C(=O)N1CCC(N2C(=O)OCc3ccccc32)CC1,Population Apoptotic (%),[1],41% and 40%
same,Population Fragmented Nuclei (%),[1],12% and 29%
same,Population Healthy Nuclei (%),[1],64% and 52%
same,Population Hoechst High Intensity Objects (%),[1],5% and 3%
same,Population Membrane Permeable-Phenotype (%),[1],2% and 0%
same,Population Mitochondria Different-Phenotype (%),[1],5% and 3%
same,Population Mitotic Cells (%),[1],58% and 59%
same,Population Normal (%),[1],94% and 96%
same,Population Pyknosed Nuclei (%),[1],22% and 17%
same,Population Tubulin-Different-Phenotype (%),[1],32% and 34%
same,Total Cell Count,[1],157 and 159
same,Population Apoptotic (%),[2],52% and 37%
same,Population Healthy Nuclei (%),[2],73% and 40%
same,Population Hoechst High Intensity Objects (%),[2],3% and 6%
same,Population Membrane Permeable-Phenotype (%),[2],0% and 2%
same,Population Mitochondria Different-Phenotype (%),[2],6% and 10%
same,Population Mitotic Cells (%),[2],48% and 62%
same,Population Normal (%),[2],96% and 93%
same,Population Pyknosed Nuclei (%),[2],16% and 28%
same,Population Tubulin-Different-Phenotype (%),[2],54% and 56%
same,Total Cell Count,[2],161 and 134
same,Population Apoptotic (%),[3],63% and 48%
same,Population Fragmented Nuclei (%),[3],19% and 28%
same,Population Healthy Nuclei (%),[3],63% and 51%
same,Population Hoechst High Intensity Objects (%),[3],1%
same,Population Membrane Permeable-Phenotype (%),[3],0% and 5%
same,Population Mitochondria Different-Phenotype (%),[3],4% and 3%
same,Population Mitotic Cells (%),[3],36% and 51%
same,Population Normal (%),[3],98%
same,Population Pyknosed Nuclei (%),[3],17% and 19%
same,Population Tubulin-Different-Phenotype (%),[3],32% and 31%
same,Total Cell Count,[3],170 and 155
same,Population Apoptotic (%),[4],36% and 43%
same,Population Fragmented Nuclei (%),[4],13% and 34%
same,Population Healthy Nuclei (%),[4],74% and 48%
same,Population Hoechst High Intensity Objects (%),[4],7%
same,Population Membrane Permeable-Phenotype (%),[4],1% and 3%
same,Population Mitochondria Different-Phenotype (%),[4],7% and 10%
same,Population Mitotic Cells (%),[4],63% and 56%
same,Population Normal (%),[4],92%
same,Population Pyknosed Nuclei (%),[4],11% and 17%
same,Population Tubulin-Different-Phenotype (%),[4],39% and 70%
same,Total Cell Count,[4],172 and 145
same,Population Apoptotic (%),[5],40% and 58%
same,Population Fragmented Nuclei (%),[5],14% and 32%
same,Population Healthy Nuclei (%),[5],70% and 52%
same,Population Hoechst High Intensity Objects (%),[5],7% and 3%
same,Population Membrane Permeable-Phenotype (%),[5],0% and 4%
same,Population Mitochondria Different-Phenotype (%),[5],5% and 4%
same,Population Mitotic Cells (%),[5],59% and 41%
same,Population Normal (%),[5],92% and 96%
same,Population Pyknosed Nuclei (%),[5],14% and 15%
same,Population Tubulin-Different-Phenotype (%),[5],35% and 43%
same,Total Cell Count,[5],160 and 163
same,Population Apoptotic (%),[6],57% and 56%
same,Population Healthy Nuclei (%),[6],79% and 51%
same,Population Hoechst High Intensity Objects (%),[6],5% and 3%
same,Population Membrane Permeable-Phenotype (%),[6],0% and 3%
same,Population Mitochondria Different-Phenotype (%),[6],13% and 10%
same,Population Mitotic Cells (%),[6],42% and 43%
same,Population Normal (%),[6],94% and 96%
same,Population Pyknosed Nuclei (%),[6],9% and 12%
same,Population Tubulin-Different-Phenotype (%),[6],51% and 69%
same,Total Cell Count,[6],155 and 134

# Reference: ChEMBL document CHEMBL5724801, “EUbOPEN Chemogenomics Library - Multiplex” (2024)
